Reference: ChEMBL document CHEMBL1124291, “New actinomycin D analogues as superior chemotherapeutic agents against primary and advanced colon tumors and colon xenografts in nude mice” (J Med Chem, 1988)

Experiments:
P388 (Mus musculus) [1] = assay: Percent of the unidentified metabolites isolated from incubation mixture containing tumor cell homogenate(T)
HT-29 [2] = assay: 50% inhibition of incorporationf precursor [3H]thymidine into DNA HT-29 cell lines; assay type: functional, cell-based; conditions: Homo sapiens, HT-29, 2 h
Outline: (§1)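 HT-29 colon carcinoma monolayers, 10^4 cells per well, five wells per concentration. Drug exposure lasted 2 h, with [³H]thymidine and [2-¹⁴C]uridine (0.5 μCi each) added for the last hour. Cells were washed, trypsinized, counted and precipitated onto glass-fiber filters with 10% TCA. Acid-precipitable radioactivity was measured. IC50 is the concentration inhibiting 50% of incorporation; data are averages of replicate experiments.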

Rattus norvegicus [3] = species on record: Rattus norvegicus; assay: Percent of the tissue bound conjugates isolated from incubation mixture containing rat microsomes; assay type: functional
Outline: (§2)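 Tritiated analogues were incubated with two systems. (T) sonicated P388 cell homogenates, 37 °C for 16 h. (M) liver microsomes from phenobarbital-induced rats, 6 h with an NADPH-generating system (glucose-6-phosphate dehydrogenase plus glucose 6-phosphate). Metabolites and water-soluble conjugates were isolated, separated by HPLC and expressed as percentages.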

B16 [4] = assay: In vivo antitumor activity against B16 melanoma cells at a optimal dose measured as %ILS (%increase life span); assay type: functional, Mus musculus
Outline: (§3)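 BDF1 mice in groups of nine were implanted ip on day 0 with 0.2 mL of 1:5 (w/v) B16 melanoma brei; drugs were given ip. Survival is reported as median survival time in days with range, and as %ILS, with survivors counted on day 65 out of total injected.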

MC-38 [5] = assay: Number of toxic deaths/number of mice in a group of non tumored mice treated in parallel with the tumor-bearing mice and observed for 100 days at a dose of 1.20 mg/ Kg; value given as 4/9; assay type: toxicity; conditions: mouse, in vivo, 1.2 mg/kg, 2400 h
Outline: (§4)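 Non-tumored CDF1 mice were treated in parallel with colon 38 tumor-bearing mice: iv injections on days 1, 5 and 9, groups of nine. Deaths were counted over 100 days of observation and reported as toxic deaths / mice in group.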

P388 [6] = assay: Antitumor activity in P388/ADR (adriamycin resistant), in male BDF1 mice measured as optimal dose
HT-29 [7] = assay: 50% inhibition of incorporationf precursor [3H]thymidine into RNA HT-29 cell lines; assay type: functional, cell-based; conditions: Homo sapiens, HT-29, 2 h; in the assay text read “[14C]uridine” for “[3H]thymidine”
Outline: as §1

Rattus norvegicus [8] = species on record: Rattus norvegicus; assay: The formation of adrenochrome from epinephrine in the presence of SOD(super oxide dismutase); + denotes ' Inhibited'; assay type: functional
Outline: (§5)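 Drug-stimulated superoxide generation with rat liver microsomal enzymes and NADPH as cofactor. NADPH oxidation was read at 340 nm. Adrenochrome formed from epinephrine was read at 480 nm, with or without superoxide dismutase. % stimulation = [(drug-stimulated rate − basal rate)/basal rate] × 100. Values are mean ± standard error of triplicate analyses.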

P388 [9] = assay: 50% inhibition of incorporation of precursor [3H]thymidine into DNA P388 cell lines; assay type: functional, cell-based; conditions: Mus musculus, P388, 2 h
B16 [10] = assay: In vivo antitumor activity against B16 melanoma cells at dose 300 ug/Kg /inj measured as Mean survival time (MST); assay type: functional, Mus musculus
Outline: as §3

Rattus norvegicus [11] = species on record: Rattus norvegicus; assay: Percent of the uncoverted isolated from incubation mixture containing trat microsomes,; assay type: functional
Outline: as §2

MC-38 [12] = assay: Mean survival time of treated / untreated group x100. (number of over 100-day survivors/number of total mice in the group) at a dose 0.30 mg/kg; assay type: functional, Mus musculus; conditions: dose 0.3 mg/kg
Outline: (§6)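 CDF1 mice were implanted sc on day 0 with colon 38 adenocarcinoma fragments (70 mg) and given iv drug on days 1, 5 and 9. %T/C = median survival of treated / untreated × 100. Number of mice surviving over 100 days / group total is given in parentheses.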

P388 (Mus musculus) [13] = assay: Percent of the uncoverted isolated from incubation mixture containing tumor cell homogenate(T)
Rattus norvegicus [14] = species on record: Rattus norvegicus; assay: The formation of adrenochrome from epinephrine in the absence of SOD(super oxide dismutase); assay type: functional
Outline: as §5

MC-38 [15] = assay: Activity against advanced carcinoma C38 tumor in CDF1 mice at dose 1.20 mg/kg measured as % inhibition of tumor; assay type: functional; conditions: Mus musculus
Rattus norvegicus [16] = species on record: Rattus norvegicus; assay: DNA-cleaving ability expressed as % of closed circular pBR322 DNA cleaved […] conc 50 uM; assay type: functional
Outline: (§7)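 pBR322 DNA (200 μM nucleotides) in 10 mM Tris·HCl pH 7.8 and 50 mM NaCl, with 4 mM Na₂S₂O₄ and 100 μM FeCl₂. Incubated with drug for 1 h at 20 °C, kept air-saturated. Supercoiled and open-circular forms were separated by agarose gel electrophoresis, stained with ethidium bromide and quantitated by densitometry. % cleaved was calculated from the open- and closed-circular amounts.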

MC-38 [17] = assay: Activity against advanced carcinoma C38 tumor in CDF1 Mice at dose 0.60 mg/kg measured as % inhibition of tumor; assay type: functional; conditions: Mus musculus
MC-38 [18] = assay: Activity against advanced carcinoma C38 tumor in CDF1 Mice at dose 0.30 mg/kg measured as % inhibition of tumor; assay type: functional; conditions: Mus musculus
Rattus norvegicus [19] = species on record: Rattus norvegicus; assay: Percent of the protein conjugates isolated from incubation mixture containing tumor cell homogenate(T); assay type: functional
Outline: as §2

Rattus norvegicus [20] = species on record: Rattus norvegicus; assay: Stimulation of NADPH oxidation in the presence of rat liver microsomes; assay type: functional
Outline: as §5

Rattus norvegicus [21] = species on record: Rattus norvegicus; assay: Percent of the protein conjugates isolated from incubation mixture containing rat micro somes; assay type: functional
Outline: as §2

MC-38 [22] = assay: Mean survival time of treated / untreated group x100. (number of over 100-day survivors/number of total mice in the group) at a dose 0.60 mg/kg; assay type: functional, Mus musculus; conditions: dose 0.6 mg/kg
Outline: as §6

Rattus norvegicus [23] = species on record: Rattus norvegicus; assay: Percent of the SAD glucuronide and/or sulfate isolated from incubation mixture containing tumor cell homogenate(T) after 8.0, 10.5 min.; assay type: functional
Outline: as §2

Rattus norvegicus [24] = species on record: Rattus norvegicus; assay: DNA-cleaving ability expressed as % of closed circular pBR322 DNA cleaved at 100 uM conc 100 uM; assay type: functional
Outline: as §7

MC-38 [25] = assay: Number of toxic deaths/number of mice in a group of non tumored mice treated in parallel with the tumor-bearing mice and observed for 100 days at a dose of 0.60 mg/ kg; value given as 0/9; assay type: functional, Mus musculus
Outline: as §4

P388 [26] = assay: Antitumor activity in P388/S(AMD sensitive) in male BDF1 mice measured as optimal dose at dose 0.3-1.8 mg/kg
pBR322 plasmid DNA = assay: DNA-cleaving ability expressed as % of closed circular pBR322 DNA cleaved […]
[27] = DNA-cleaving ability expressed as % of closed circular pBR322 DNA cleaved at 10 uM conc 10 uM
Rattus norvegicus [28] = species on record: Rattus norvegicus; assay: Percent of the unidentified metabolites isolated from incubation mixture containing rat micro somes; assay type: functional
Outline: as §2

P388 [29] = assay: 50% inhibition of incorporation precursor [14C]uridine into RNA P388 cell lines; assay type: functional, cell-based; conditions: Mus musculus
MC-38 [30] = assay: Number of toxic deaths/number of mice in a group of non tumored mice treated in parallel with the tumor-bearing mice and observed for 100 days at a dose of 0.30 mg/ kg; value given as 0/9; assay type: functional, Mus musculus
Outline: as §4

MC-38 [31] = assay: Mean survival time of treated / untreated group x100. (number of over 100-day survivors/number of total mice in the group) at a dose 1.20 mg/kg; assay type: functional, Mus musculus; conditions: dose 1.2 mg/kg
Outline: as §6

P388 (Mus musculus) [32] = assay: Percent of the tissue bound conjugates isolated from incubation mixture containing tumor cell homogenate(T)
MC-38 [33] = assay: Number of toxic deaths/number of mice in a group of non tumored mice treated in parallel with the tumor-bearing mice and observed for 100 days at a dose 5.0 mg/kg; value given as 8/9; assay type: toxicity, organism-based; set-up: dose 5 mg/kg; conditions: mouse, in vivo, 2400 h
Outline: as §4

MC-38 [34] = assay: Mean survival time of treated / untreated group x100. (number of over 100-day survivors/number of total mice in the group) at a dose 3.0 mg/kg; assay type: functional, Mus musculus
Outline: as §6

MC-38 [35] = assay: Number of toxic deaths/number of mice in a group of non tumored mice treated in parallel with the tumor-bearing mice and observed for 100 days at a dose 3.0 mg/kg; value given as 0/9; assay type: functional, Mus musculus
Outline: as §4

MC-38 [36] = assay: Number of toxic deaths/number of mice in a group of non tumored mice treated in parallel with the tumor-bearing mice and observed for 100 days at a dose 4.0 mg/kg; value given as 3/9; assay type: toxicity, organism-based; set-up: dose 4 mg/kg; conditions: mouse, in vivo, 2400 h
Outline: as §4

MC-38 [37] = assay: Mean survival time of treated / untreated group x100. (number of over 100-day survivors/number of total mice in the group) at a dose 4.0 mg/kg; assay type: functional, Mus musculus
Outline: as §6

P388 [38] = assay: Antitumor activity in P388/S(AMD sensitive) in male BDF1 mice measured as optimal dose
MC-38 [39] = assay: Number of toxic deaths/number of mice in a group of non tumored mice treated in parallel with the tumor-bearing mice and observed for 100 days at a dose 2.0 mg/kg; value given as 0/9; assay type: functional, Mus musculus
Outline: as §4

P388 [40] = assay: Antitumor activity in P388/ADR (adriamycin resistant), in male BDF1 mice measured as optimal dose at dose 2.5-4.5 mg/kg/ inj, ip
MC-38 [41] = assay: Activity against advanced carcinoma C38 Tumor in CDF1 Mice at dose 4.0 mg/Kg measured as % inhibition of tumor; assay type: functional; conditions: Mus musculus
MC-38 [42] = assay: Activity against advanced carcinoma C38 Tumor in CDF1 Mice at dose 3.0 mg/Kg measured as % inhibition of tumor; assay type: functional; conditions: Mus musculus
MC-38 [43] = assay: Activity against advanced carcinoma C38 Tumor in CDF1 Mice at dose 2.0 mg/Kg measured as % inhibition of tumor; assay type: functional; conditions: Mus musculus

## Cc1c2oc3c(C)c(O)c(N)c(C(=O)N[C@@H]4C(=O)N[C@H](C(C)C)C(=O)N5CCC[C@H]5C(=O)N(C)CC(=O)N(C)[C@@H](C(C)C)C(=O)O[C@@H]4C)c3nc-2c(C(=O)N[C@@H]2C(=O)N[C@H](C(C)C)C(=O)N3CCC[C@H]3C(=O)N(C)CC(=O)N(C)[C@@H](C(C)C)C(=O)O[C@@H]2C)c(N)c1=O
P388 (Mus musculus) [1]
  Activity: 10%
HT-29 [2]
  IC50: 70 nM
Rattus norvegicus [3]
  Activity: 15%
B16 [4]
  ILS: 96%
MC-38 [5]
  Toxic deaths: 4
P388 [6]
  optimal dose: 1.2 mg/kg
HT-29 [7]
  IC50: 55 nM
Rattus norvegicus [8]
  Adrenochrome formation: Inhibited
P388 [9]
  IC50: 12 nM
B16 [10]
  MST: 57
Rattus norvegicus [11]
  Activity: 50%
MC-38 [12]
  T/C: 278%
P388 (Mus musculus) [13]
  Activity: 30%
Rattus norvegicus [14]
  Adrenochrome formation: 19.3 nM min-1 (mg of protein)-1
MC-38 [15]
  inhibition in vivo at 1.2 mg/kg: 99%
Rattus norvegicus [16]
  Activity: 50%
MC-38 [17]
  inhibition in vivo at 0.6 mg/kg: 97%
MC-38 [18]
  inhibition in vivo at 0.3 mg/kg: 95%
Rattus norvegicus [19]
  Activity: 5.5%
Rattus norvegicus [20]
  NADPH oxidation (nM min-1 (mg of protein)-1): 64.3
Rattus norvegicus [21]
  Activity: 20%
MC-38 [22]
  T/C: 278%
Rattus norvegicus [23]
  Activity: 47%
Rattus norvegicus [24]
  Activity: 65%
MC-38 [25]
  Toxic deaths: 0
P388 [26]
  optimal dose: 0.6 mg/kg
pBR322 plasmid DNA
  Activity: 50%
[27]
  Activity: 35%
Rattus norvegicus [28]
  Activity: 15%
P388 [29]
  IC50: 15 nM
MC-38 [30]
  Toxic deaths: 0
MC-38 [31]
  T/C: 211%
P388 (Mus musculus) [32]
  Activity: 7.5%

## COc1cccc2c1C(=O)c1c(O)c3c(c(O)c1C2=O)C[C@@](O)(C(=O)CO)C[C@@H]3O[C@H]1C[C@H](N)[C@H](O)[C@H](C)O1 [DOXORUBICIN]
MC-38 [33]
  Toxic deaths: 8
MC-38 [34]
  T/C: 98%
MC-38 [35]
  Toxic deaths: 0
MC-38 [36]
  Toxic deaths: 3
MC-38 [37]
  T/C: 250%
P388 [38]
  optimal dose: 3 mg/kg
MC-38 [39]
  Toxic deaths: 0
P388 [40]
  optimal dose: 3.5 mg/kg
MC-38 [41]
  inhibition in vivo at 4 mg/kg: 93%
MC-38 [42]
  inhibition in vivo at 3 mg/kg: 70%
MC-38 [43]
  inhibition in vivo at 2 mg/kg: 29%
